Results published in ChEMBL document CHEMBL1131628 (J Med Chem, 1998).
pIC50: −log10 of the molar value. Values joined by “and” are separate entries in the source; they are usually repeats but may differ in a detail not shown here. Identical values can stand only once.

Legend:
Endothelin-1 receptor [1] = biological target: T1, Endothelin-1 receptor (Rattus norvegicus, UniProt P26684); assay: Binding affinity for endothelin A receptor by measuring its ability to displace [125I]ET1 from prolactin secreting rat pituitary cells(MMQ); type: cell-based, Pituitary gland cell
T1 sequence (P26684 whole entry): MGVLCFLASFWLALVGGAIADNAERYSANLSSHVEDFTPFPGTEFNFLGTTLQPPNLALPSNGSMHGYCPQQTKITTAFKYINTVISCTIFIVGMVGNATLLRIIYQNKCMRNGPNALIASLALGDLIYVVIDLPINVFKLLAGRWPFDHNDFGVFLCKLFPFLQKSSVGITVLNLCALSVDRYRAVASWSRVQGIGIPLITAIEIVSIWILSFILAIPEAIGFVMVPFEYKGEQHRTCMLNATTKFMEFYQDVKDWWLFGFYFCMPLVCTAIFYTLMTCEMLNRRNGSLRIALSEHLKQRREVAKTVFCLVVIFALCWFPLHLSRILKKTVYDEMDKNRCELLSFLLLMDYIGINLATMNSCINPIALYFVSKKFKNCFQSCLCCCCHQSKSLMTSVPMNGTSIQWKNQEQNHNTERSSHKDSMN

[2] = Pharmacokinetic profile AUC was evaluated in rats; type: ADME, organism-based; design: concentration or dose not given beside the values; conditions: rat, in vivo
How it was run: (§1)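 Male Sprague-Dawley rats, n = 4 per group, 10 mg/kg iv (jugular slow bolus) or oral gavage, 10 mg/mL in ethanol–propylene glycol–D5W (20:30:50) with 1 equiv NaOH. Tail-vein plasma taken 0.1 (iv only) to 12 h, assayed by HPLC after extraction. AUC by trapezoidal rule extrapolated to infinity; T1/2 from terminal rate constant; F as oral/iv AUC.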

Endothelin-1 receptor [3] = biological target: T2, Endothelin-1 receptor (Homo sapiens, UniProt P25101); assay: Tested for binding affinity for human Endothelin A receptor by measuring its ability to displace [125I]ET1 from chinese hamster ovary cells(CHO); type: cell-based
T2 sequence (P25101 whole entry): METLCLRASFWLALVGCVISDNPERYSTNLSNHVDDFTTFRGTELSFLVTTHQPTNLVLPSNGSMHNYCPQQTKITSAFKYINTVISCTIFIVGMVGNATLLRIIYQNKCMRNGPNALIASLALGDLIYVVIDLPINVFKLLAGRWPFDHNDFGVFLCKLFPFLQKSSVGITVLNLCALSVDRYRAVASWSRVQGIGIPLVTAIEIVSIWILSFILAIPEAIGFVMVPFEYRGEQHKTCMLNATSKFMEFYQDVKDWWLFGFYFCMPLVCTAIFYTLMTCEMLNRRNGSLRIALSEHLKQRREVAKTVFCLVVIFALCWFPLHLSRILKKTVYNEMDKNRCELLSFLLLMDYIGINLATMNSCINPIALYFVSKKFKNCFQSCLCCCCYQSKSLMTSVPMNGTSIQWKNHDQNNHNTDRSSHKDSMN

[4] = Pharmacokinetic profile-half life was evaluated in rats upon intravenous administration; type: ADME, organism-based; conditions: rat, in vivo; how it was run: as §1
[5] = Bioavailability in rat; type: ADME, organism-based; conditions: in vivo; how it was run: as §1
[6] = Pharmacokinetic profile-half life was evaluated in rats upon oral administration; type: ADME, organism-based; conditions: rat, in vivo; how it was run: as §1
[7] = Pharmacokinetic profile Cmax was evaluated in rats; type: ADME, organism-based; conditions: rat, in vivo; how it was run: as §1
[8] = biological target: T3, Endothelin receptor type B (Homo sapiens, UniProt P24530); assay: Tested for binding affinity for human Endothelin B receptor by measuring its ability to displace [125I]ET-3 from chinese hamster ovary cells(CHO); type: cell-based
T3 sequence (P24530 whole entry): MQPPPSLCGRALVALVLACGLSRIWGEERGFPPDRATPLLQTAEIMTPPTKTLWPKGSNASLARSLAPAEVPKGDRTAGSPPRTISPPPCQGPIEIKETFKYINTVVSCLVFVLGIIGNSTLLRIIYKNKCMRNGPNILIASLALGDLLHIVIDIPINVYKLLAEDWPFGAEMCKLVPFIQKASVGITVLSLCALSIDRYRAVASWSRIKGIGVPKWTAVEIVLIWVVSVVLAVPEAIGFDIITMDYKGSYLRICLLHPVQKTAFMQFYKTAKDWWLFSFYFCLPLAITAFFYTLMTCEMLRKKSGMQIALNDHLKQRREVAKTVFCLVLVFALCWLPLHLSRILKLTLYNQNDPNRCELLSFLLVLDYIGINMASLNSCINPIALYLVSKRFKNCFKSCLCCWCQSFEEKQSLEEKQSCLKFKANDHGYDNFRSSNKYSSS

CCCCN(CCCC)C(=O)CN1C[C@H](c2ccc3c(c2)OCO3)[C@@H](C(=O)O)[C@@H]1CCc1cccn1C
pIC50 (Endothelin-1 receptor [1]): 8.60

CCCCC[C@H]1[C@H](C(=O)O)[C@@H](c2ccc3c(c2)OCO3)CN1CC(=O)N(CCCC)CCCC
pIC50 (Endothelin-1 receptor [1]): 8.60

CCCCN(CCCC)C(=O)CN1C[C@H](c2ccc3c(c2)OCO3)[C@@H](C(=O)O)[C@@H]1CCC1CCOCC1
pIC50 (Endothelin-1 receptor [1]): 8.00

CCCCN(CCCC)C(=O)CN1C[C@H](c2ccc3c(c2)OCO3)[C@@H](C(=O)O)[C@@H]1CCN1CCCCC1=O
pIC50 (Endothelin-1 receptor [1]): 8.70

CCCCN(CCCC)C(=O)CN1C[C@H](c2ccc3c(c2)OCO3)[C@@H](C(=O)O)[C@@H]1CCc1ccccn1
AUC [2]: 0.78 µg·h/mL | pIC50 (Endothelin-1 receptor [3]): 9.54 | pIC50 (Endothelin-1 receptor [1]): 9.42 and 9.14 | half-life [4]: 2.8 h | bioavailability [5]: 21.1% | half-life [6]: 8.8 h | Cmax [7]: 0.58 µg/mL | pIC50 [8]: 4.49

C/C=C\C(C)(C)C[C@H]1[C@H](C(=O)O)[C@@H](c2cc(OC)c3c(c2)OCO3)CN1CC(=O)N(CCCC)CCCC
AUC [2]: 2.09 µg·h/mL | pIC50 (Endothelin-1 receptor [3]): 9.54 | pIC50 (Endothelin-1 receptor [1]): 9.39 | half-life [4]: 1.5 h | bioavailability [5]: 27.8% | half-life [6]: 3.94 h | Cmax [7]: 0.66 µg/mL | pIC50 [8]: 4.40

CCCCN(CCCC)C(=O)CN1C[C@H](c2ccc3c(c2)OCO3)[C@@H](C(=O)O)[C@@H]1CCN1CCCC1=O
AUC [2]: 0.009 µg·h/mL | pIC50 (Endothelin-1 receptor [3]): 9.77 | pIC50 (Endothelin-1 receptor [1]): 9.38 | half-life [4]: 1.4 h | bioavailability [5]: 0.3% | Cmax [7]: 0.016 µg/mL | pIC50 [8]: 4.74

C=CCCC[C@H]1[C@H](C(=O)O)[C@@H](c2ccc3c(c2)OCO3)CN1CC(=O)N(CCCC)CCCC
pIC50 (Endothelin-1 receptor [1]): 8.00

CCCCN(CCCC)C(=O)CN1C[C@H](c2ccc3c(c2)OCO3)[C@@H](C(=O)O)[C@@H]1CCn1ccccc1=O
pIC50 (Endothelin-1 receptor [1]): 8.66

C/C=C(\C)CC[C@H]1[C@H](C(=O)O)[C@@H](c2ccc3c(c2)OCO3)CN1CC(=O)N(CCCC)CCCC
pIC50 (Endothelin-1 receptor [1]): 8.48

CCCCN(CCCC)C(=O)CN1C[C@H](c2ccc3c(c2)OCO3)[C@@H](C(=O)O)[C@@H]1CC(CCC)CCC
pIC50 (Endothelin-1 receptor [1]): 8.22

C/C=C/CC[C@H]1[C@H](C(=O)O)[C@@H](c2ccc3c(c2)OCO3)CN1CC(=O)N(CCCC)CCCC
pIC50 (Endothelin-1 receptor [1]): 8.32

CCCCN(CCCC)C(=O)CN1C[C@H](c2ccc3c(c2)OCO3)[C@@H](C(=O)O)[C@@H]1CC(C)(C)C1OCCO1
pIC50 (Endothelin-1 receptor [1]): 8.85

CCCCN(CCCC)C(=O)CN1C[C@H](c2ccc3c(c2)OCO3)[C@@H](C(=O)O)[C@@H]1CCCCC(F)(F)F
pIC50 (Endothelin-1 receptor [1]): 8.40

CCCCN(CCCC)C(=O)CN1C[C@H](c2ccc3c(c2)OCO3)[C@@H](C(=O)O)[C@@H]1CC(C)CCC (some centres not stated)
pIC50 (Endothelin-1 receptor [1]): 8.52

CCCCN(CCCC)C(=O)CN1C[C@H](c2ccc3c(c2)OCO3)[C@@H](C(=O)O)[C@@H]1CCC(CC)CC
pIC50 (Endothelin-1 receptor [1]): 7.66

CCCCN(CCCC)C(=O)CN1C[C@H](c2ccc3c(c2)OCO3)[C@@H](C(=O)O)[C@@H]1CCC1OCCCO1
pIC50 (Endothelin-1 receptor [1]): 8.48

CCCCN(CCCC)C(=O)CN1C[C@H](c2ccc3c(c2)OCO3)[C@@H](C(=O)O)[C@@H]1CCc1ccco1
pIC50 (Endothelin-1 receptor [1]): 8.57

CCCCN(CCCC)C(=O)CN1C[C@H](c2ccc3c(c2)OCO3)[C@@H](C(=O)O)[C@@H]1CCc1nc(C)c(C)o1
pIC50 (Endothelin-1 receptor [1]): 8.98

CCCCN(CCCC)C(=O)CN1C[C@H](c2ccc3c(c2)OCO3)[C@@H](C(=O)O)[C@@H]1CCC=C(C)C
pIC50 (Endothelin-1 receptor [1]): 8.89

CCCCN(CCCC)C(=O)CN1C[C@H](c2ccc3c(c2)OCO3)[C@@H](C(=O)O)[C@@H]1CCC1OC(C)C(C)O1 (some centres not stated)
pIC50 (Endothelin-1 receptor [1]): 7.89

CCCCN(CCCC)C(=O)CN1C[C@H](c2ccc3c(c2)OCO3)[C@@H](C(=O)O)[C@@H]1CCC1CCCCO1 (some centres not stated)
pIC50 (Endothelin-1 receptor [1]): 8.74
